Source: ChEMBL document CHEMBL1148581, “Antimalarial and antiplasmodial activities of norneolignans. Syntheses and SAR” (J Med Chem, 2006)
≈ marks a conversion by molar mass, not a printed value. Calls of active or inactive are those of the source. No cut-off for these calls is given here.

The molecules below were run on Plasmodium falciparum (assay: Antiplasmodial activity against Plasmodium falciparum 3D7). Conditions: not given.
Format: functional, organism-based
Procedure, shortened: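 Desjardins [³H]phenylalanine incorporation method (Ziegler modification). Parasitized erythrocytes (blood type 0, 5% hematocrit, 2-3% parasitemia) mixed with compounds in RPMI 1640/HEPES with 0.45% Albumax II, L-glutamine, hypoxanthine, gentamicin; final DMSO ≤0.5%. 24 h at 37 °C under 93% N₂/5% CO₂/2% O₂, then label added for further 24 h; filter-harvested, scintillation counted. Three experiments, each in triplicate; IC50.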
`CCC(/C=C/c1ccc(OC)cc1OC)c1ccc(Cl)cc1Cl` (configuration not stated) was tested, and the IC50 was 6 µg/mL (≈ 17.1 µM). `C=CCOc1ccc(CCCc2ccc(OC)cc2OC)cc1` gave an IC50 of 9.5 µg/mL (≈ 30.4 µM). In the case of `C=CCOc1ccc(CCC(C=C)c2ccc(OC)cc2OC)cc1` (configuration not stated), the IC50 is reported as 5.2 µg/mL (≈ 15.4 µM). In the case of `C=CCOc1ccc(C(O)CC(C=C)c2ccc(OC)cc2OC)cc1` (configuration not stated), the IC50 is reported as 16 µg/mL (≈ 45.1 µM). Molecule `CCC(/C=C/c1ccccc1CN(C)C)c1ccc(Cl)cc1Cl` (configuration not stated) has an IC50 of 4.1 µg/mL (≈ 11.8 µM). Molecule `C=C[C@H](/C=C/c1ccc(O)cc1)c1ccc(O)cc1` has an IC50 of 14 µg/mL (≈ 55.5 µM). Work on `C=CC(/C=C/c1ccc(F)cc1)c1ccc(F)cc1` (configuration not stated) yielded an IC50 of 10 µg/mL (≈ 39 µM). `CCC(/C=C/c1ccccc1C(F)(F)F)c1ccc(Cl)cc1Cl` (configuration not stated) showed an IC50 of 6 µg/mL (≈ 16.7 µM). `C=CC(/C=C/c1ccccc1C(F)(F)F)c1ccc(Cl)cc1Cl` (configuration not stated) gave an IC50 of 8.2 µg/mL (≈ 23 µM). `C=CC(/C=C/c1ccc(Cl)cc1Cl)c1ccc(OC)cc1OC` (configuration not stated) was tested, and the IC50 was 1.5 µg/mL (≈ 4.29 µM). `C=CC(/C=C/c1ccccc1CN(C)C)c1ccc(Cl)cc1Cl` (configuration not stated) gave an IC50 of 3 µg/mL (≈ 8.66 µM). Work on `CCC(/C=C/c1ccc(OC)c(OC)c1OC)c1cccc(F)c1` (configuration not stated) yielded an IC50 of 3.9 µg/mL (≈ 11.8 µM). Molecule `COc1ccc(C2CC(c3ccccc3Br)OC2C)c(OC)c1` (configuration not stated) has an IC50 of 3 µg/mL (≈ 7.95 µM). Molecule `COc1ccc(C2CC(c3ccc(Cl)cc3Cl)OC2C)c(OC)c1` (configuration not stated) has an IC50 of 6.9 µg/mL (≈ 18.8 µM). With `CCC(/C=C/c1ccc(F)cc1F)c1ccc(OC)cc1OC` (configuration not stated) the IC50 was 3.9 µg/mL (≈ 12.3 µM). In the case of `CCC(/C=C/c1ccc(Cl)cc1Cl)c1ccc(OC)cc1OC` (configuration not stated), the IC50 is reported as 4.2 µg/mL (≈ 12 µM). Molecule `C=CC(/C=C/c1ccc(O)cc1)c1ccc(O)cc1` (racemic) has an IC50 of 13 µg/mL (≈ 51.5 µM). Molecule `C=CCOc1ccc(/C=C/C(CCCC)c2ccc(OC)cc2OC)cc1` (configuration not stated) has an IC50 of 2.7 µg/mL (≈ 7.37 µM). `C=CC(/C=C/c1ccccc1F)c1cc(OC)cc(OC)c1` (configuration not stated) showed an IC50 of 6 µg/mL (≈ 20.1 µM). Work on `C=CCOc1ccc(CCC(CCCC)c2ccc(OC)cc2OC)cc1` (configuration not stated) yielded an IC50 of 2.2 µg/mL (≈ 5.97 µM). Work on `C=C[C@@H](/C=C/c1ccc(O)cc1)c1ccc(O)cc1` yielded an IC50 of 20 µg/mL (≈ 79.3 µM). For `C=CCOc1ccc(/C=C/C(C=C)c2ccc(OC)cc2OC)cc1` (configuration not stated), the IC50 was 7 µg/mL (≈ 20.8 µM). In the case of `C=CC(/C=C/c1ccc(OC)c(OC)c1OC)c1cccc(F)c1` (configuration not stated), the IC50 is reported as 6 µg/mL (≈ 18.3 µM). `C=CC(/C=C/c1ccccc1Br)c1ccc(OC)cc1OC` (configuration not stated) gave an IC50 of 8.8 µg/mL (≈ 24.5 µM). With `C=CC(/C=C/c1ccc(OC)cc1OC)c1ccc(Cl)cc1Cl` (configuration not stated) the IC50 was 7 µg/mL (≈ 20 µM). `CCC(/C=C/c1ccccc1Br)c1ccc(OC)cc1OC` (configuration not stated) was tested, and the IC50 was 5.4 µg/mL (≈ 14.9 µM). `CCC(/C=C/c1ccc(F)cc1)c1ccc(F)cc1` (configuration not stated) was tested, and the IC50 was 13 µg/mL (≈ 50.3 µM). Work on `C=CC(/C=C/c1ccc(F)cc1F)c1ccc(OC)cc1OC` (configuration not stated) yielded an IC50 of 7 µg/mL (≈ 22.1 µM). For `CCC(/C=C/c1ccccc1F)c1cc(OC)cc(OC)c1` (configuration not stated), the IC50 was 6 µg/mL (≈ 20 µM). `C=CCOc1ccc(/C=C/C(CC)c2ccc(OC)cc2OC)cc1` (configuration not stated) gave an IC50 of 4 µg/mL (≈ 11.8 µM). With `C=CCOc1ccc(CCC(CC)c2ccc(OC)cc2OC)cc1` (configuration not stated) the IC50 was 3 µg/mL (≈ 8.81 µM).

The molecules below were run on Mus musculus (assay: Antimalarial activity in NMRI mice (Mus musculus) infected with Plasmodium berghei K173 at 25 mg/kg). Conditions: not given.
Format: functional
Procedure, shortened: (§1)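 Mice inoculated day 0 with 1×10⁶ P. berghei K173-infected red cells in 0.2 mL 0.9% saline; five mice per group. At day 4 (parasitemia 2-9%), ip dosing in 0.9% saline with 10% Tween 80, pH 4.5, on days 4 and 5; control group untreated or vehicle-injected. Day-5 tail-vein blood smear, Giemsa-stained, infected cells counted microscopically; % inhibition versus control.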
`C=CC(/C=C/c1ccc(Cl)cc1Cl)c1ccc(OC)cc1OC` (configuration not stated) gave an inhibition in vivo at 25 mg/kg of 57%. `C=CCOc1ccc(CCC(CCCC)c2ccc(OC)cc2OC)cc1` (configuration not stated) was tested, and the inhibition in vivo at 25 mg/kg was 25%.

The molecules below were run on Mus musculus (assay: Antimalarial activity in NMRI mice (Mus musculus) infected with Plasmodium berghei K173 at 50 mg/kg). Conditions: not given.
Format: functional
Procedure, shortened: as §1
For `C=CCOc1ccc(CCC(CCCC)c2ccc(OC)cc2OC)cc1` (configuration not stated), the inhibition in vivo at 50 mg/kg was 49%.

The molecules below were run on Mus musculus (assay: Antimalarial activity in NMRI mice (Mus musculus) infected with Plasmodium berghei K173 at 100 mg/kg). Conditions: not given.
Format: functional
Procedure, shortened: as §1
`C=CCOc1ccc(CCC(CCCC)c2ccc(OC)cc2OC)cc1` (configuration not stated) gave an inhibition in vivo at 100 mg/kg of 59%.

Species: Oryctolagus cuniculus
Assay: Inhibitory activity against SERCA in rabbit muscle at 3.5 ug/mL
Format: tissue-based
Conditions: Muscle tissue
For `C=CC(/C=C/c1ccc(Cl)cc1Cl)c1ccc(OC)cc1OC` (configuration not stated), the inhibition was “inactive”. For `C=CCOc1ccc(CCC(CCCC)c2ccc(OC)cc2OC)cc1` (configuration not stated), the inhibition was “inactive”.
